Assay results: ChEMBL document CHEMBL2321871, “A novel class of oral direct renin inhibitors: highly potent 3,5-disubstituted piperidines bearing a tricyclic p3-p1 pharmacophore” (J Med Chem, 2013)
Blank lines part the entries; values can stand above or below the compound they belong to.

Legend:
Renin [1] = target: T1, Renin (Homo sapiens, UniProt P00797); experiment: Inhibition of human recombinant renin using fluorescence-quenched (RE(EDANS)IHPFHLVIHTK(Dabcyl)R as substrate incubated for 1 hr prior to substrate addition measured after 1 hr by fluorescence polarization assay
T1 sequence (P00797 whole entry): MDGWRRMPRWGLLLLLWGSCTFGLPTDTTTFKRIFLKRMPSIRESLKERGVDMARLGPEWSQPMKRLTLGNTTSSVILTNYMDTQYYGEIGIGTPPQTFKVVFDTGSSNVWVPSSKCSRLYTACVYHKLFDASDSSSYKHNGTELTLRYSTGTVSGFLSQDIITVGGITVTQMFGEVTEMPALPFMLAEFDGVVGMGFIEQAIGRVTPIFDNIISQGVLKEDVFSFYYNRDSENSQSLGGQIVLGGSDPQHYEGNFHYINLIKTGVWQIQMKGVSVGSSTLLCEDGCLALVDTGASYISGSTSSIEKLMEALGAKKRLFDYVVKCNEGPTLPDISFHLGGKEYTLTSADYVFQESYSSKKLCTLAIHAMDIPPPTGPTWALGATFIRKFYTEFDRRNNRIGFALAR

Renin (Homo sapiens) = target: T2, Renin (Homo sapiens) (UniProt P00797); experiment: Inhibition of human recombinant renin using fluorescence-quenched (RE(EDANS)IHPFHLVIHTK(Dabcyl)R as substrate at 100 uM incubated for 1 hr prior to substrate addition measured after 1 hr by fluorescence polarization assay
T2 sequence (whole entry): T1 sequence (P00797 whole entry)

Rattus norvegicus [2] = experiment: Antihypertensive activity in telemetered hypertensive double-transgenic rat model expressing human renin angiotensinogen assessed as time required for 50 % recovery at 6 mg/kg, po; type: functional
Summary of the method: (§1)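 Telemetered hypertensive double-transgenic rats given a single oral dose (6 or 30 mg/kg); mean arterial blood pressure monitored for maximal reduction from pre-treatment baseline and time to 50% recovery to baseline.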

[3] = Plasma clearance in Sprague-Dawley rat at 2 mg/kg, iv and 6 mg/kg, po by HPLC analysis; type: ADME, organism-based
Summary of the method: (§2)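 Fed Sprague–Dawley rats dosed at 2 mg/kg i.v. and 6 mg/kg p.o.; plasma levels followed over 24 h to derive oral AUC(0-24 h), Cmax, t1/2, plasma clearance, Vdss and oral bioavailability.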

Rattus norvegicus [4] = experiment: Antihypertensive activity in telemetered hypertensive double-transgenic rat model expressing human renin and angiotensinogen assessed as reduction of mean arterial blood pressure at 6 mg/kg, po; type: functional, Artery; summary of the method: as §1
Cathepsin E = target: T3, Cathepsin E (Homo sapiens, UniProt P14091); experiment: Inhibition of human recombinant cathepsin E expressed in Escherichia coli using fluorescence-quenched Ac-E-D(EDANS)-KPILFFRLG-K(Dabcyl)-E-Amid as substrate incubated for 1 hr prior to substrate addition measured after 1 hr by fluorescence polarization assay
T3 sequence (P14091 whole entry): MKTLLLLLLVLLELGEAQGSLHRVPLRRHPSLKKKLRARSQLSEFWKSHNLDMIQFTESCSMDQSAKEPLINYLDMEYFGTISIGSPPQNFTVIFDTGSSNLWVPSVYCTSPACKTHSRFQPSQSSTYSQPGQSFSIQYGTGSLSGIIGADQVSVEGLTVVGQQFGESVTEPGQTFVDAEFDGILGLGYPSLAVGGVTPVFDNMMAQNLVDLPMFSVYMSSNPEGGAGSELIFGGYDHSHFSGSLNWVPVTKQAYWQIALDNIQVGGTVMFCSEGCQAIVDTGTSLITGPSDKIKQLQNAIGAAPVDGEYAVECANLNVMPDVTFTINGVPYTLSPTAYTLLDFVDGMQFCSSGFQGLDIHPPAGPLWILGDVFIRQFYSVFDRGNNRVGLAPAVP

Rattus norvegicus [5] = experiment: Antihypertensive activity in telemetered hypertensive double-transgenic rat model expressing human renin angiotensinogen assessed as time required for 50 % recovery at 30 mg/kg, po; type: functional; summary of the method: as §1
[6] = Oral bioavailability in Sprague-Dawley rat at 6 mg/kg by HPLC analysis; type: ADME, organism-based; settings: in vivo; summary of the method: as §2
Rattus norvegicus [7] = experiment: Antihypertensive activity in telemetered hypertensive double-transgenic rat model expressing human renin and angiotensinogen assessed as reduction of mean arterial blood pressure at 30 mg/kg, po; type: functional, Artery; summary of the method: as §1
[8] = AUC (0 to 24 hrs) in Sprague-Dawley rat at 6 mg/kg, po by HPLC analysis; type: ADME, organism-based; parameters: time < 24 hr, dose 6 mg/kg, route oral; settings: plasma; summary of the method: as §2
Cathepsin D = Cathepsin D (Homo sapiens, UniProt P07339); experiment: Inhibition of human recombinant cathepsin D expressed in baculovirus-infected SF9 cells using fluorescence-quenched Ac-E-D(EDANS)-KPILFFRLG-K(Dabcyl)-E-Amid as substrate incubated for 1 hr prior to substrate addition measured after 1 hr by fluorescence polarization assay
Gastricsin = target: T4, Gastricsin (Homo sapiens, UniProt P20142); experiment: Inhibition of human recombinant pepsin C expressed in Escherichia coli using fluorescence-quenched Dabcyl-E-R-Nle-F-L-S-F-P-EDANS as substrate incubated for 1 hr prior to substrate addition measured after 1 hr by fluorescence polarization assay
T4 sequence (P20142 whole entry): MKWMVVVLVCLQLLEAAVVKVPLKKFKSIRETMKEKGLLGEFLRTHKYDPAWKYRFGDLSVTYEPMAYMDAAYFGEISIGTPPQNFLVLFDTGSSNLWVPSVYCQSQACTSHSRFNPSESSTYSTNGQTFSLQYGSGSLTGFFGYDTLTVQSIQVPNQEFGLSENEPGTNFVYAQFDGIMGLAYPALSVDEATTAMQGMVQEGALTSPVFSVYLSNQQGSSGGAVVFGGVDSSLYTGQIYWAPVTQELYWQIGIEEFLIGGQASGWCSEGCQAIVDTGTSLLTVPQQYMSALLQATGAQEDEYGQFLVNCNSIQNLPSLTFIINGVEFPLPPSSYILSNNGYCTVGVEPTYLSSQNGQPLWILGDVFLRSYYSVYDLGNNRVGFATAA

[9] = Volume of distribution at steady state in Sprague-Dawley rat at 2 mg/kg, iv and 6 mg/kg, po by HPLC analysis; type: ADME, organism-based; settings: in vivo, read-out: Vdss; summary of the method: as §2
[10] = Inhibition of human recombinant pepsin A expressed in Escherichia coli using fluorescence-quenched Dabcyl-E-R-Nle-F-L-S-F-P-EDANS as substrate incubated for 1 hr prior to substrate addition measured after 1 hr by fluorescence polarization assay
[11] = Half life in Sprague-Dawley rat at 2 mg/kg, iv and 6 mg/kg, po by HPLC analysis; type: ADME, organism-based; settings: in vivo; summary of the method: as §2
Beta-secretase 2 = target: T5, Beta-secretase 2 (Homo sapiens, UniProt Q9Y5Z0); experiment: Inhibition of human recombinant BACE2 expressed in baculovirus-infected SF9 cells using fluorescence-quenched RE(EDANS)-EVNLDAEF-K(DABSYL)-R as substrate incubated for 1 hr prior to substrate addition measured after 1 hr by fluorescence polarization assay
T5 sequence (Q9Y5Z0 whole entry): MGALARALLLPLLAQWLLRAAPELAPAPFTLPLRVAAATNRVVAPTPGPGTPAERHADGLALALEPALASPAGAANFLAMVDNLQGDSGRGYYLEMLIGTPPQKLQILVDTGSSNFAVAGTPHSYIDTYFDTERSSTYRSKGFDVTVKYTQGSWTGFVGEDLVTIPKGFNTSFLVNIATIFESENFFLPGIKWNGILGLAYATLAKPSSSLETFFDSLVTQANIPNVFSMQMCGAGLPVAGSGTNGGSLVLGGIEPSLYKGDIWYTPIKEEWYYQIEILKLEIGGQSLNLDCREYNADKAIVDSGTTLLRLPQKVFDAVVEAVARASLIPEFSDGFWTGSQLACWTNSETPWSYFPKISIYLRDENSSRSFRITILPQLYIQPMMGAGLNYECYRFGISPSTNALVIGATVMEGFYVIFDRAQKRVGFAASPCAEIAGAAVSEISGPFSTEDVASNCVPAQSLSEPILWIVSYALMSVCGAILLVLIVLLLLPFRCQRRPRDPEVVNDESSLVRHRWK

[12] = Cmax in Sprague-Dawley rat at 6 mg/kg, po by HPLC analysis; type: ADME, organism-based; parameters: dose 6 mg/kg, route oral; settings: in vivo; summary of the method: as §2
Renin [13] = target: T1, Renin; experiment: Inhibition of human plasma renin
Cytochrome P450 3A4 = Cytochrome P450 3A4 (Homo sapiens, UniProt P08684); experiment: Time dependent inhibition of CYP3A4 (unknown origin); type: ADME; settings: TDE = time-dependent effect
Beta-secretase 1 = Beta-secretase 1 (Homo sapiens, UniProt P56817); experiment: Inhibition of human recombinant BACE1 expressed in baculovirus-infected SF9 cells using fluorescence-quenched RE(EDANS)-EVNLDAEF-K(DABSYL)-R as substrate incubated for 1 hr prior to substrate addition measured after 1 hr by fluorescence polarization assay
Renin [14] = target: T1, Renin; experiment: Binding affinity to human recombinant renin by NMR titration analysis
Rattus norvegicus [15] = experiment: Antihypertensive activity in po dosed telemetered hypertensive double-transgenic rat model expressing human renin and angiotensinogen assessed as reduction of mean arterial blood pressure; type: functional, organism-based; settings: Artery; summary of the method: as §1

Beta-secretase 1, sequence (P56817 whole entry): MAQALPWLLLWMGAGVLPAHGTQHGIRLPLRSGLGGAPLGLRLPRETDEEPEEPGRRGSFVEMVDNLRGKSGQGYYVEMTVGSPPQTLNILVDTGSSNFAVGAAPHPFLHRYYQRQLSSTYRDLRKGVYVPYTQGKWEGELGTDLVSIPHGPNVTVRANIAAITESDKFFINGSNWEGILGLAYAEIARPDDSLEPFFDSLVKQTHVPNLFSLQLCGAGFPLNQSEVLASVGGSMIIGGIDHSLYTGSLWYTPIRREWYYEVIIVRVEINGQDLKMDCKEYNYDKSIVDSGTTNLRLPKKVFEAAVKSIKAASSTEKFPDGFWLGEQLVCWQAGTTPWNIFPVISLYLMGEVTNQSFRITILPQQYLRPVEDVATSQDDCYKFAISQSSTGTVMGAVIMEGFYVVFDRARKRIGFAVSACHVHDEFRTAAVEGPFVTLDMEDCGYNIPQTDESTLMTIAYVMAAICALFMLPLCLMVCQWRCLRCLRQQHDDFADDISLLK
Cathepsin D, sequence (P07339 65-162 limits assumed): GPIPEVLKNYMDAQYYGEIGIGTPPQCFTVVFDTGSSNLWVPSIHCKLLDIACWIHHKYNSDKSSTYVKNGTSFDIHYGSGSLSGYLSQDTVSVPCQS
Cathepsin D, sequence (P07339 169-412 limits assumed): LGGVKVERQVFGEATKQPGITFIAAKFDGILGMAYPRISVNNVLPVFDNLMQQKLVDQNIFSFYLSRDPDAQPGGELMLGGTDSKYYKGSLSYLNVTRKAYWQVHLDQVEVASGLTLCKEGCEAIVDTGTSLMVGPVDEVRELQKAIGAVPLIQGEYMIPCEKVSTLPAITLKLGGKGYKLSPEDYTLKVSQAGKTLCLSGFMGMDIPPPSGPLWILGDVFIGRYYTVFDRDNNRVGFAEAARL
Cytochrome P450 3A4, sequence (P08684 whole entry): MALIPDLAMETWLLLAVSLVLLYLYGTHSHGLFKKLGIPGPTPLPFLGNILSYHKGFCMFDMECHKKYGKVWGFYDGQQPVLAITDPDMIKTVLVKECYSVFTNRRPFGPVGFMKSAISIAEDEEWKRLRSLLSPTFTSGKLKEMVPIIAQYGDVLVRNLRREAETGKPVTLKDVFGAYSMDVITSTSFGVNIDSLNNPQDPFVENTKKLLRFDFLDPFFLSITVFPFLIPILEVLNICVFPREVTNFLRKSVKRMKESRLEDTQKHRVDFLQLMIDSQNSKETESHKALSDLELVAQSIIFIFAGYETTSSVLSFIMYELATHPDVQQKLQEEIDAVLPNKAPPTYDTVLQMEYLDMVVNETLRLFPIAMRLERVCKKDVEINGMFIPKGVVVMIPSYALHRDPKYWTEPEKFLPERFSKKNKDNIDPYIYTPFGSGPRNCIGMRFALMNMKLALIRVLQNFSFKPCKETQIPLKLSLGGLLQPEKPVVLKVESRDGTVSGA

SMILES: COCCCCC1(CNC(=O)C2CCCNC2)c2ccccc2Oc2ccccc21 (racemic)
IC50 (Renin [1]): 4 µM

SMILES: O=C(NCC1c2ccccc2Oc2ccccc21)C1CCCNC1 (racemic)
inhibition (Renin (Homo sapiens)): 0%

SMILES: COCCCCC1(CNC(=O)[C@H]2CNC[C@@H](NS(=O)(=O)c3ccc(C)cc3)C2)c2ccccc2Oc2ccccc21
IC50 (Renin [1]): 0.5 µM

SMILES: COCCCCC1(CNC(=O)[C@@H]2CNC[C@H](NS(=O)(=O)c3ccc(C)cc3)C2)c2ccccc2Oc2ccccc21 (racemic)
IC50 (Renin [1]): 0.004 µM

SMILES: Cc1ccc(S(=O)(=O)N[C@H]2CNC[C@@H](C(=O)NCC(c3ccccc3)c3ccccc3)C2)cc1
IC50 (Renin [1]): 0.5 µM

SMILES: COCCCCC1(CNC(=O)[C@@H]2CNC[C@H](NS(=O)(=O)c3ccc(C)cc3)C2)c2ccccc2Oc2ccccc21 [listing 2 of 2 here]
Activity (Rattus norvegicus [15]): Dose-dependent effect

Second part, led by results:

IC50 (Renin [1]): > 30 µM
SMILES: Cc1ccc(S(=O)(=O)N[C@@H]2CNC[C@H](C(=O)NCC(c3ccccc3)c3ccccc3)C2)cc1

IC50 (Renin [1]): 0.09 µM
SMILES: Cc1ccc(S(=O)(=O)N[C@H]2CNC[C@@H](C(=O)NCC3c4ccccc4Oc4ccccc43)C2)cc1 (racemic)

clearance [3]: 43.3 mL/min/kg
IC50 (Cathepsin E): > 30 µM
bioavailability [6]: 18%
AUC(0-t) at 24 h [8]: 0.75 µM·h
IC50 (Cathepsin D): > 30 µM
IC50 (Gastricsin): > 30 µM
Vd [9]: 5.3 L/kg
IC50 [10]: > 30 µM
half-life [11]: 2.3 h
IC50 (Beta-secretase 2): > 30 µM
Cmax [12]: 222 nM
IC50 (Renin [1]): 0.003 µM
IC50 (Renin [13]): 0.025 µM
inhibition (INH) (Cytochrome P450 3A4): tde
IC50 (Beta-secretase 1): > 30 µM
SMILES: COCCCCC1(CNC(=O)[C@@H]2CNC[C@H](NS(=O)(=O)c3ccc(C)cc3)C2)c2ccccc2Oc2ccccc21 [listing 1 of 2 here]
Time (Rattus norvegicus [2]): 3.1 h
Activity (Rattus norvegicus [4]): 28 mmHg
Time (Rattus norvegicus [5]): 7.8 h
Activity (Rattus norvegicus [7]): 58 mmHg

Kd (Renin [14]): > 500 µM
IC50 (Renin [1]): > 100 µM
SMILES: CC(O)CN1CC2c3ccccc3Nc3ccccc3C2C1 (racemic)

Kd (Renin [14]): > 500 µM
IC50 (Renin [1]): > 100 µM
SMILES: OC(CC1c2ccccc2Sc2ccccc21)CN1CCCC1 (racemic)

IC50 (Renin [1]): 1.2 µM
SMILES: Cc1ccc(S(=O)(=O)N[C@H]2CNC[C@@H](C(=O)NCC(c3ccccc3)c3ccccc3)C2)cc1 (racemic)
